Reference: paper PMC4465584 (Journal of medicinal chemistry, 2015)

How the values were obtained:
DENV = DENV subgenomic replicon assay; type: cell-based, Dengue virus; details: for activity against DENV relative to WNV: 10 μM, comparison of replicon assays; for DENV Inhibition %: single concentration 10 μM, 3 days, BHK replicon cells
HIV-1 [1] = test: HIV-1 antiviral assay; type: cell-based; details: data not shown
DNV3MTase = DNV3MTase (Dengue virus type 3, UniProt P27915); test: SAM binding inhibition; parameters: species or system DENV3; details: 20 μM compound, 580 nM biotinylated DNV3MTase, 425 nM 3H-SAM
Method in brief: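 DENV3 MTase from E. coli, refolded from urea on Ni-NTA and cleaved with 3C protease, then NHS-biotinylated (13:1 biotin:protein). Test compound, SAM or sinefungin preincubated 20 min at 23°C. Then 1.65 μCi ³H-SAM, 15 min. Centrifuged; SPA counts read.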

[2] = test system: DENV replicon-containing cells; test: Cell viability assay; type: cell-based, baby hamster; details: single concentration 10 μM, 3 days, DENV replicon BHK cells
[3] = test system: WNV replicon-containing cells; test: Cell viability assay; type: cell-based, baby hamster; details: for cytotoxicity: 10 μM, replicon cells
WNV = WNV subgenomic replicon assay; type: cell-based, West Nile virus; details: for inhibition against WNV relative to DENV: 10 μM, comparison of replicon assays
HIV-1 [4] = details: read-out: EC50 against HIV-1; as reported previously ref 23; cited from earlier work

Chain of DNV3MTase (P27915 2492-2753): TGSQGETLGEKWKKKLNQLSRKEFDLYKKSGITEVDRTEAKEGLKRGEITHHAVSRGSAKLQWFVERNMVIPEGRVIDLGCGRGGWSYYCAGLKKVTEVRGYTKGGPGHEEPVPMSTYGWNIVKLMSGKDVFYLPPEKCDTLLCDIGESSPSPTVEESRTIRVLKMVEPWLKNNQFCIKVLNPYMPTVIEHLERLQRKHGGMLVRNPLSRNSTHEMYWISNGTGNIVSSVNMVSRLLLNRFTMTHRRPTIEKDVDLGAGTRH

Cc1cn([C@H]2C[C@H](NC(=O)Nc3cccc4ccccc34)[C@@H](CO[Si](C)(C)C(C)(C)C)O2)c(=O)[nH]c1=O [19b]
activity against DENV relative to WNV (DENV): considerably more active against DENV than WNV

COc1ccc2cc(-c3cnnn3[C@H]3C[C@H](n4cc(C)c(=O)[nH]c4=O)O[C@@H]3CO[Si](C)(C)C(C)(C)C)ccc2c1 [11a]
anti-HIV-1 activity (HIV-1 [1]): no appreciable anti-HIV-1 activity
DENV Inhibition % (DENV): inhibited both viruses almost completely

Nc1ncnc2c1ncn2[C@@H]1O[C@H](C[C@@H](N)CC[C@H](N)C(=O)O)[C@@H](O)[C@H]1O [SIN, sinefungin]
Inhibition of the [3H]-SAM-MTase complex formation (DNV3MTase): same level of reduction

COc1ccc2cc(-c3cnnn3[C@H]3C[C@H](n4cc(C)c(=O)[nH]c4=O)O[C@@H]3COC(C)=O)ccc2c1 [compound 24, ((2S,3S,5R)-3-(5-(6-Methoxynaphthalen-2-yl)-1H-1,2,3-triazol-1-yl)-5-(5-methyl-2,4-dioxo-3,4-dihydropyrimidin-1(2H)-yl)tetrahydrofuran-2-yl)methyl acetate]
DENV Inhibition % (DENV): did not yield appreciable antiviral activity

3′-azidothymidine [4, AZT, reference compound]
DENV Viability % [2]: 89%
WNV Viability % ([3]; single concentration 10 μM, 3 days, WNV replicon BHK cells): 83%
DENV Inhibition % (DENV): 0%
WNV Inhibition % (WNV; single concentration 10 μM, 3 days, BHK replicon cells): 0%

COc1ccc2cc(-c3cnnn3[C@H]3C[C@H](n4cc(C)c(=O)[nH]c4=O)O[C@@H]3CO)ccc2c1 [10a, 1-((2R,4S,5S)-5-(Hydroxymethyl)-4-(5-(6-methoxynaphthalen-2-yl)-1H-1,2,3-triazol-1-yl)tetrahydrofuran-2-yl)-5-methylpyrimidine-2,4(1H,3H)-dione]
DENV Inhibition % (DENV): did not show any inhibition
EC50 (HIV-1 [4]): 67 nM

COc1ccc2cc(-c3cnnn3[C@H]3C[C@H](n4cc(C)c(=O)[nH]c4=O)O[C@@H]3CO[Si](C(C)C)(C(C)C)C(C)C)ccc2c1 [compound 22]
cytotoxicity [3]: significant cytotoxicity

COc1ccc2cc(-c3cnnn3[C@H]3C[C@H](n4cc(C)c(=O)[nH]c4=O)O[C@@H]3COC3CCCCO3)ccc2c1 (stereo partly drawn) [compound 27, 1-((2R,4S,5S)-4-(5-(6-Methoxynaphthalen-2-yl)-1H-1,2,3-triazol-1-yl)-5-(((tetrahydro-2H-pyran-2-yl)oxy)methyl)-tetrahydrofuran-2-yl)-5-methylpyrimidine-2,4(1H,3H)-dione]
DENV Inhibition % (DENV): did not yield appreciable antiviral activity

Cc1cn([C@H]2C[C@H](N3C(=O)CSC3c3c4ccccc4cc4ccccc34)[C@@H](CO[Si](C)(C)C(C)(C)C)O2)c(=O)[nH]c1=O (stereo partly drawn) [13c]
inhibition against WNV relative to DENV (WNV): substantially higher inhibition against WNV than DENV

Cc1ccc(S(=O)(=O)NC(=O)N[C@H]2C[C@H](n3cc(C)c(=O)[nH]c3=O)O[C@@H]2CO[Si](C)(C)C(C)(C)C)cc1 [21a, N-(((2S,3S,5R)-2-(((tert-Butyldimethylsilyl)oxy)methyl)-5-(5-meth-yl-2,4-dioxo-3,4-dihydropyrimidin-1(2H)-yl)tetrahydrofuran-3-yl)-carbamoyl)-4-methylbenzenesulfonamide]
activity against DENV relative to WNV (DENV): considerably more active against DENV than WNV

COc1ccc2cc(-c3cnnn3[C@H]3C[C@H](n4cc(C)c(=O)[nH]c4=O)O[C@@H]3CO[Si](c3ccccc3)(c3ccccc3)C(C)(C)C)ccc2c1 [compound 23]
cytotoxicity [3]: significant cytotoxicity

Cc1cn([C@H]2C[C@H](N3C(=O)CSC3c3ccc4[nH]ccc4c3)[C@@H](CO[Si](C)(C)C(C)(C)C)O2)c(=O)[nH]c1=O (stereo partly drawn) [13b]
inhibition against WNV relative to DENV (WNV): substantially higher inhibition against WNV than DENV

Cc1cn([C@H]2C[C@H](NC(=O)NC34CC5CC(CC(C5)C3)C4)[C@@H](CO[Si](C)(C)C(C)(C)C)O2)c(=O)[nH]c1=O [19c]
inhibition against WNV relative to DENV (WNV): substantially higher inhibition against WNV than DENV

Cc1cn([C@H]2C[C@H](NC(=O)Nc3ccccc3)[C@@H](CO[Si](C)(C)C(C)(C)C)O2)c(=O)[nH]c1=O [19a]
activity against DENV relative to WNV (DENV): considerably more active against DENV than WNV

Cc1cn([C@H]2C[C@H](NC(=O)c3ccc(N4CCOCC4)cc3)[C@@H](CO[Si](C)(C)C(C)(C)C)O2)c(=O)[nH]c1=O [15h]
activity against DENV relative to WNV (DENV): considerably more active against DENV than WNV

CCOCOC[C@H]1O[C@@H](n2cc(C)c(=O)[nH]c2=O)C[C@@H]1n1nncc1-c1ccc2cc(OC)ccc2c1 [compound 26, 1-((2R,4S,5S)-5-((Ethoxymethoxy)methyl)-4-(5-(6-methoxynaphthalen-2-yl)-1H-1,2,3-triazol-1-yl)tetrahydrofuran-2-yl)-5-methylpyrimidine-2,4(1H,3H)-dione]
DENV Inhibition % (DENV): did not yield appreciable antiviral activity

C[S+](CC[C@H](N)C(=O)[O-])C[C@H]1O[C@@H](n2cnc3c(N)ncnc32)[C@H](O)[C@@H]1O (stereo partly drawn) [SAM, S-adenosyl-L-methionine]
Inhibition of the [3H]-SAM-MTase complex formation (DNV3MTase): same level of reduction

COC[C@H]1O[C@@H](n2cc(C)c(=O)n(C)c2=O)C[C@@H]1n1nncc1-c1ccc2cc(OC)ccc2c1 [compound 25, 1-((2R,4S,5S)-5-(Methoxymethyl)-4-(5-(6-methoxynaphthalen-2-yl)-1H-1,2,3-triazol-1-yl)tetrahydrofuran-2-yl)-3,5-dimethylpyrimidine-2,4(1H,3H)-dione]
DENV Inhibition % (DENV): did not yield appreciable antiviral activity

Cc1cn([C@H]2C[C@H](NC(=O)c3c[nH]c4ccccc34)[C@@H](CO[Si](C)(C)C(C)(C)C)O2)c(=O)[nH]c1=O [15f]
activity against DENV relative to WNV (DENV): considerably more active against DENV than WNV
